Compound activity: PubChem, several laboratories
This is a sample that favours compounds with a hit; in the whole collection about 4.1% have one here.
KCNK9 inh: human KCNK9 channel inhibition; hit rate 1.2% among 310,000; Q9NPC2; AID 488922; HEK293 KCNK9, FluxOR thallium flux fluorescence; stronger effect = lower value; B-score at 10 µM;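 active = ratio B-score over 3 SD below the library mean, with starting fluorescence within 5 SD of its mean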;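 also: negative B-score means less thallium flux so channel inhibition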
Cl transport mod: modulates chloride dependent transport by human KCC2. Q9H2X9. KCC2 cells, thallium flux FluoZin-2 fluorescence. B-score of Tl+ flux slope (higher = more flux/activation; lower = inhibition) at 10 µM. hit rate 2.2% among 190,000. AID 1456;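 active = thallium flux slope and its plate-corrected score both differing from the plate sample mean at a set confidence after two filtering rounds, in either direction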;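 also: slope of fluorescence scaled to starting intensity during 10 to 20 s after thallium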
KCNQ1 act: potentiators or activators of human KCNQ1 potassium channel | P51787 | CHO-K1 KCNQ1, thallium flux FluxOR fluorescence; stronger effect = higher value | B-score at 10 µM | hit rate 0.35% among 310,000 | AID 2648;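 active = fluorescence ratio B-score, a plate-corrected score, at least three library SD, with initial intensity B-score within 5 SD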
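Assay system: stable KCNQ1 CHO-K1 line; medium: assay buffer, equal DMSO in all wells; timing: 90 min dye loading and 20 min compound exposure, both at room temperature; technique: kinetic FluxOR thallium fluorescence, 10-s 1-Hz baseline, 110-s post-stimulus read; read-out basis: B score of baseline-normalized fluorescence ratio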
hERG protect: hERG (human) protection from proarrhythmic block; Q12809; CHO-hERG, FluxOR thallium flux, dofetilide IC70 present; activation (rescue from dofetilide block), less the hit threshold, % at 10 µM; hit rate 0.51% among 310,000;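 active = activation above the mean of controls blocked by dofetilide plus 5 SD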;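 also: thallium influx through hERG after potassium depolarization seen as dye fluorescence rise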
KCNQ1 block: human KCNQ1 channel inhibition; AID 2642; B-score at 10 µM; hit rate 1.3% among 310,000; CHO-K1 KCNQ1, FluxOR thallium flux fluorescence; stronger effect = higher value;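 active = compounds whose thallium flux B-score, printed positive for inhibition, exceeds three library SD while starting fluorescence stays within three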;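 also: channel opened by potassium depolarization with thallium stimulus after 20 min compound exposure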
KCNK3 block: human KCNK3 channel inhibition, primary screen; O14649; CHO-KCNK3 thallium flux, FluxOR fluorescence; stronger effect = lower value; B-score at 10 µM; hit rate 0.84% among 340,000;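 active = B-score under library mean minus 4 SD, starting fluorescence ratio at most library mean plus 5 SD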;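 also: more negative B-score means stronger inhibition of thallium flux through KCNK3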
KCC2 sec1: KCC2 (human) modulation, secondary assay; normalised thallium flux (F/F0 slope) at 10 µM; hit rate 15% among 3,700; AID 1713; shares compounds with Cl transport mod; HEK293-KCC2, thallium flux, FluoZin2 fluorescence; stronger effect = higher value;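 active = thallium flux slope above the same plate's solvent-only control mean plus 3 SD; inconclusive = the two replicate wells disagree; inactive = no significant difference from solvent-only control wells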
KCC2 bumet counter: thallium flux persisting under bumetanide in KCC2 cells, counter-screen secondary assay; shares compounds with Cl transport mod; HEK293-KCC2 + bumetanide/ouabain, thallium flux FluoZin2; stronger effect = higher value; normalized thallium flux at 10 µM; hit rate 49% among 3,700; AID 1714;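 active = thallium entry rate above the same plate's blocked-transporter control wells by more than 3 SD; inconclusive = the two repeat wells disagree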;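 also: raw slope of fluorescence over initial fluorescence between 10 and 20 s after thallium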
KCC2 secondary2: confirmation of human KCC2 transport modulators. shares compounds with Cl transport mod. HEK293-KCC2, thallium flux FluoZin2 fluorescence; actives lie on both sides; F/F0 rise rate, 10–20 s post-thallium. normalized thallium flux at 10 µM. hit rate 23% among 3,700. AID 1715;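 active = thallium flux slope more than 3 SD above or below the plate's solvent-only control mean, mostly below; inconclusive = the two repeat wells disagreed; inactive = no significant shift from solvent-only controls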;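 also: raw slope with 0.1% DMSO as baseline and bumetanide as block control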
HEK counter1: acts in parental HEK cells, KCC2 counter-screen | shares compounds with Cl transport mod | HEK293 parental cells, thallium flux FluoZin2, ouabain; baseline-ratio fluorescence slope, 10–20 s after thallium | thallium flux rate (normalised fluorescence) at 10 µM | hit rate 46% among 3,700;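 active = thallium flux rate significantly above the same plate's solvent-only control wells, beyond their mean plus 3 SD; inconclusive = the two replicate wells gave conflicting results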
KCC2 ouabain: KCC2 (human) modulation, ouabain retest | shares compounds with Cl transport mod | hit rate 48% among 3,700 | raw Tl+ flux slope (below DMSO = inhibition, above = activation) at 10 µM | AID 1717 | HEK293-KCC2, thallium flux FluoZin2 fluorescence; bidirectional: low = inhibitor, high = activator;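 active = thallium flux slope beyond 3 SD from same-plate DMSO control mean in most replicates, usually higher, sometimes lower; inconclusive = repeat tests gave conflicting results; inactive = no significant difference from controls in most replicates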;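 also: slope of initial-normalized fluorescence between seconds 10 and 20 after thallium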
HEK counter2: parental HEK flux effect, counter-screen 2; AID 1718; hit rate 33% among 3,700; shares compounds with Cl transport mod; thallium flux slope at 10 µM; HEK293 parental, thallium flux FluoZin-2 fluorescence slope;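 active = thallium flux slope above the same plate's solvent-control mean plus 3 SD in both duplicate wells; inconclusive = duplicate wells that disagreed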;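 also: run without ouabain in cells lacking the KCC2 cotransporter; slope of fluorescence scaled to its starting value between 10 and 20 s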
* hit, by the source's call.

For COc1ccc(NC(=S)NC(=O)/C=C/c2ccco2)cc1 the results were KCNK9 inh inactive, Cl transport mod 4.4*, KCNQ1 act inactive, hERG protect -6, KCNQ1 block inactive, KCNK3 block inactive, KCC2 sec1 0.01, KCC2 bumet counter 0.016*, KCC2 secondary2 0.037, HEK counter1 inconclusive, KCC2 ouabain inconclusive and HEK counter2 0.012.
For CS(=O)(=O)c1ccc(-c2cccc(NC(=O)c3ccco3)c2)nn1 the results were KCNK9 inh inactive, KCNQ1 act inactive, hERG protect -12, KCNQ1 block inactive and KCNK3 block inactive.
For Fc1ccccc1-n1cc(-c2ccccc2)[nH]c1=S the results were KCNK9 inh inactive, Cl transport mod 70*, KCNQ1 act inactive, hERG protect -2, KCNQ1 block inactive, KCNK3 block inactive, KCC2 sec1 0.019*, KCC2 bumet counter 0.12*, KCC2 secondary2 inconclusive, HEK counter1 0.046*, KCC2 ouabain 0.08* and HEK counter2 0.02*.
O=C(c1ccc(S(=O)(=O)N2CCCCCC2)cc1)N1CCN(c2ccccc2F)CC1 was read as KCNK9 inh inactive, KCNQ1 act inactive, hERG protect -11, KCNQ1 block inactive and KCNK3 block inactive.
Screening S=c1[nH]nc(Cc2cccc3ccccc23)o1 returned KCNK9 inh inactive, Cl transport mod -8*, KCNQ1 act inactive, hERG protect -10, KCNQ1 block inactive, KCNK3 block inactive, KCC2 sec1 0.0059, KCC2 bumet counter 0.0052, KCC2 secondary2 0.015*, HEK counter1 0.0077, KCC2 ouabain inconclusive and HEK counter2 0.01.
Screening CN1C(C(=O)NCc2ccccc2)CC2Cn3c(nc4cc(Cl)c(Cl)cc43)C21 (stereo not given) returned KCNK9 inh inactive, Cl transport mod -3.2*, KCNQ1 act inactive, hERG protect -7, KCNQ1 block inactive, KCNK3 block inactive, KCC2 sec1 0.017, KCC2 bumet counter 0.0045, KCC2 secondary2 0.022*, HEK counter1 0.007, KCC2 ouabain 0.014 and HEK counter2 0.01.
`Cc1ccc(NC(=O)Cc2ccc(-c3ccccc3)cc2)nc1` gave KCNK9 inh inactive, KCNQ1 act inactive, hERG protect -3, KCNQ1 block inactive and KCNK3 block inactive.
Screening COC(=O)C(C)Sc1snnc1-c1ccccc1 (stereo not given) returned KCNK9 inh inactive, KCNQ1 act inactive, hERG protect -9, KCNQ1 block inactive, KCNK3 block inactive, KCC2 sec1 0.016, KCC2 bumet counter 0.004, KCC2 secondary2 0.029, HEK counter1 inconclusive, KCC2 ouabain 0.015 and HEK counter2 0.0095.
For O=C(c1ccc(O)cc1)c1ccc(C(=O)c2ccc(O)cc2)cc1 the results were KCNK9 inh inactive, Cl transport mod 0.72, KCNQ1 act inactive, hERG protect -9, KCNQ1 block inactive, KCNK3 block inactive, KCC2 sec1 0.0081, KCC2 bumet counter 0.0074, KCC2 secondary2 0.027, HEK counter1 0.0069, KCC2 ouabain 0.019 and HEK counter2 0.0094.
`CCOC(=O)N1CCN(C(=O)CSc2ccc(-c3ccncc3)nn2)CC1` gave KCNK9 inh inactive, Cl transport mod -0.37, KCNQ1 act inactive, hERG protect -12, KCNQ1 block inactive and KCNK3 block inactive.
For O=C(Nc1ccc2c(c1)Cc1ccccc1-2)c1ccco1 the results were KCNK9 inh inactive, KCNQ1 act inactive, hERG protect -3, KCNQ1 block inactive, KCNK3 block inactive, KCC2 sec1 inconclusive, KCC2 bumet counter 0.05*, KCC2 secondary2 0.032, HEK counter1 0.023*, KCC2 ouabain 0.028 and HEK counter2 0.013*.
For O=C(NC(=S)Nc1cccc(F)c1)c1cccc([N+](=O)[O-])c1 the results were KCNK9 inh inactive, Cl transport mod 151*, KCNQ1 act inactive, hERG protect -6, KCNQ1 block inactive, KCNK3 block inactive, KCC2 sec1 0.031*, KCC2 bumet counter 0.15*, KCC2 secondary2 inconclusive, HEK counter1 0.071*, KCC2 ouabain 0.085* and HEK counter2 0.019*.
Screening Cc1ccc(C(=O)NC(=S)N2CC(C)OC(C)C2)cc1[N+](=O)[O-] (stereo not given) returned KCNK9 inh inactive, KCNQ1 act inactive, hERG protect -5, KCNQ1 block inactive, KCNK3 block inactive, KCC2 sec1 0.018*, KCC2 bumet counter 0.037*, KCC2 secondary2 0.03, HEK counter1 0.021*, KCC2 ouabain 0.035* and HEK counter2 0.013*.
For COc1ccc(CNc2nc(NCc3ccc(OC)cc3)n(C(C)=O)n2)cc1 the results were KCNK9 inh inactive, KCNQ1 act inactive, hERG protect 2, KCNQ1 block inactive and KCNK3 block inactive.
For Cc1ccc(-c2ccc(SCC(=O)c3ccccc3)nn2)cc1 the results were KCNK9 inh inactive, Cl transport mod 0.024, KCNQ1 act inactive, hERG protect -7, KCNQ1 block inactive and KCNK3 block inactive.
Cc1ccc(CCNC(=O)Cn2cccc2)cc1 was read as KCNK9 inh inactive, KCNQ1 act inactive, hERG protect -6, KCNQ1 block inactive, KCNK3 block inactive, KCC2 sec1 0.012, KCC2 bumet counter 0.0064, KCC2 secondary2 0.031, HEK counter1 0.0078, KCC2 ouabain 0.023 and HEK counter2 0.01.
`CN(C)S(=O)(=O)c1ccc(Cl)c(NC(=O)CN2CCN(Cc3ccc4c(c3)OCO4)CC2)c1` gave KCNK9 inh inactive, Cl transport mod -0.36, KCNQ1 act inactive, hERG protect -13, KCNQ1 block inactive and KCNK3 block inactive.
For COc1ccc(OCC(=O)NCc2nc(-c3ccccc3)no2)cc1 the results were KCNK3 block inactive.
